How the values were obtained:
NF-κB p65 (RelA) subunit = NF-κB p65 (RelA) subunit (Homo sapiens, UniProt Q04206); assay: Enzyme-based ELISA NF-κB; format: biochemical
[1] = system: P-388 lymphocytic murine leukemia; settings: ref Herz et al., 1981; cited from earlier work
[2] = system: LNCaP (hormone-dependent human prostate cancer); assay: In vivo hollow fiber assay, LNCaP; parameters: species or system human cells in host mice; settings: ip administration, 0.5 to 10 mg per kg per day for four days
Summary of the method: (§1)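 Murine hollow fiber model following an NCI procedure, with human cancer cells (HT-29, LNCaP, MCF-7) held in fibers. Test compound given ip at 0.5 to 10 mg/kg per day for four days, in 5% EtOH plus 5% Tween 80 in physiologic saline. Paclitaxel positive control at 2.0 mg/kg per day for four days.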

[3] = system: MCF-7 (human breast cancer); assay: In vivo hollow fiber assay, MCF-7; parameters: species or system human cells in host mice; settings: MCF-7, ip administration, 0.5 to 10 mg per kg per day for four days
Summary of the method: as §1

[4] = Body weight of host mice in the hollow fiber assay; format: in vivo; settings: highest two doses (10 and 5 mg/kg/day), ip, over the course of the study
Summary of the method: as §1

[5] = system: HT-29 human colon cancer cell line; assay: Cytotoxic activity against the HT-29 cell line; format: cell-based; settings: for Cytotoxicity ED50: HT-29 cells
[6] = Stability in solvents at room temperature; format: physicochemical; settings: kept in CDCl3 or deuteriobenzene at room temperature; [2+2] addition
HT-29 human cancer cells = assay: In vivo hollow fiber assay, HT-29; parameters: species or system human cells in host mice; settings: HT29, ip administration, 0.5 to 10 mg per kg per day for four days
Summary of the method: as §1

NF-κB p65 (RelA) subunit, sequence (Q04206 whole entry, species assumed): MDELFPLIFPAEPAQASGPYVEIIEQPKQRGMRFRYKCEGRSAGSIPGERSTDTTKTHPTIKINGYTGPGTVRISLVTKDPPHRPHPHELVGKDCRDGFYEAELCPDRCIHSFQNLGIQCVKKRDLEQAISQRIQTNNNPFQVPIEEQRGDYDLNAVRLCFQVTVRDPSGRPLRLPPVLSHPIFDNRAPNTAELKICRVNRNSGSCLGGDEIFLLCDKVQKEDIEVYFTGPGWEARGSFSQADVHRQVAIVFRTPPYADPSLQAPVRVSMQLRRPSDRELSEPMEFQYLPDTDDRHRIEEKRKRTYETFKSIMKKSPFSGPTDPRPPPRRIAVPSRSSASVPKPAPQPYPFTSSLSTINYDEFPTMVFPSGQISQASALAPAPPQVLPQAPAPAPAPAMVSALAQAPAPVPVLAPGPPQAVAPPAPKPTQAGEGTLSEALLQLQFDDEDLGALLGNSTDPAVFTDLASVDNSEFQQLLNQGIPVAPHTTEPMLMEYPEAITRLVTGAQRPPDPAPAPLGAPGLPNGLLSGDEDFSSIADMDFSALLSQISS

Substance	NF-κB Inhibition ED50 (NF-κB p65 (RelA) subunit) [µM]	in vivo antitumor activity [1]	inhibition of proliferation in hollow fibers [2]	inhibition of proliferation in hollow fibers [3]	body weight loss [4]	Cytotoxicity ED50 [5] [µM]	stability in solvents [6]	inhibition of proliferation in hollow fibers (HT-29 human cancer cells)	change of potency of the inhibitory effect on HT-29 cells relative to compound 3 ([5]; tiglate instead of methacrylate on C-8)
13-acetoxyrolandrolide [Compound 3]	7.1	weak	no inhibition of proliferation was observed	no inhibition of proliferation was observed	up to 20%	0.16	partially transformed to compound 6	no inhibition of proliferation was observed	–
8-desacyl-13-acetoxyrolandrolide-8-O-tiglate [Compound 4]	–	–	–	–	–	1.5	–	–	decreased around ten times
2-epi-glaucolide E [Compound 5]	> 10	–	–	–	–	9.4	–	–	–
2α,13-diacetoxy-4α-hydroxy-8α-methacryloyloxybourbonen-12,6α-olide [Compound 6]	2.8	–	–	–	–	–	–	–	–

Source: paper PMC2847506 (Phytochemistry, 2010)
